Test system: MS2 coat protein
Assay: apparent Kd, MS2 coat protein; higher = weaker binding; RNA-MaP array; FMN 200 µM where present
Procedure, shortened: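 Stalled E. coli RNA polymerase transcribed the designs on Illumina sequencing-chip clusters. SNAP-549-labelled MS2 coat protein was titrated from 0.7 or 1.5 nM, doubling to 3 µM, without and then with constant ligand, in 100 mM Tris-HCl pH 7.5, 80 mM KCl, 4 mM MgCl2, BSA, DTT, yeast tRNA and Tween-20. Per-cluster binding curves were fitted to green signal normalised to red-channel RNA signal and control-cluster median Fmax. The apparent Kd is the median of the filtered fits.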

[1] = designed as: OFF switch for flavin mononucleotide, no ligand
[2] = ligand present: flavin mononucleotide, designed as: OFF switch for flavin mononucleotide
[3] = designed as: ON switch for flavin mononucleotide, no ligand
[4] = ligand present: flavin mononucleotide, designed as: ON switch for flavin mononucleotide

Sequence	apparent Kd [1] [nM]	apparent Kd [2] [nM]	apparent Kd [3] [nM]	apparent Kd [4] [nM]
UGGUUUGGGCUAGAUGCACAGACAUGAGGAUCACCCAUGUCUGAGGAUAUGCGUCAACAUAGGCAGCAGAAGGCAGACACUCGC	15	22.2		
GUCAGCUCGUGAGGAUAUACAACACUGCUUCGGCGGUGUAUUAAGAUCACAUGAGGAUCACCCAUGUAGAAGGCACGAGCUGAU	13.1	249		
UGGGACGUCGUAGGAUAUGUAGGAUAUUCCUACAUGAGGAUCACCCAUGUUGACAUGGAAGAAGGACAGAAGGACGAUGUCCAU			211	4.78
GGAGAGGAAACAUGAGGAUCACCCAUGUGAGUGGUCCGAAGAUAGGAUAUCCACACGAGAAGUGUGGAGAAGGAUCACCUCUCC	746	571		
GUGACGAAUGUAGGAUAUGCUGAGGAAUACUCAGCAGAAGGACAUGAGGAUCACCCAUGUCAUCCUUAUAAUAAAUAUCGUCAC	13.4	17.7		
AAAUAGAAUGAGGAUAUCGUACUGGAUAUAGUGCGAGAAGGCAUUACAUGAGGAUCACCCAUGUUUUGUUGGGA	25.6	76.6		
CUGUGUGACCGAGGAUAUAGACAUGAGGAUCACCCAUGUACGCCCAUCCAUGAAAGGUCCGUCGUCUAGAAGGCGGAGGCAAUG	11.2	23.4		
UUGCCUCAGAACAUGAGGAUCACCCAUGUGCUGUGGGCAACAUAGGAUAUGAUGGUAUUAUACCGUCAGAAGGAUGAUGGUACU			5.34	5.06
GGAUAAGACAGAGGAUAUACGUGCUAGAGAUACUAGCAAAAUUUCCUCACAUGAGGAUCACCCAUGUAGAAGGCUGUCCUAUCG	16.9	291		
UUAUGAGAGCAGGAUAUCUUAUAUGUGUAUUAAAGAGAAGGGCUCACAUGAGGAUCACCCAUGUGGUCCUAGAU	44.2	309		
GGUUGGCGAGGAUAUACAUGAGGAUCACCCAUGUGGUCCUGUGAAAAAAAAAACCUUUGUAGAAGGCGCGGGUC	292	281		
AUCCGGCGUGUAGGAUAUGGAAACGAUUAGGAUCCAGAAGGACAUGAGGAUCACCCAUGUACAUGUAAACAGUCAUCACCGGAA	14.5	52.2		
GGGCCCGGAGGAUAUACAAUUGUGUGUGGAAACGCGCGCGUACAUGAGGAUCACCCAUGUAGAAGGCCGGGCCC	15.9	54.6		
UGCAUGUGAGGAUAUGUGUACUGUUUUUUGUUUAGAUGUACACAGAAGGCACAUGAGGAUCACCCAUGUAGUAC	95.8	22.4		
UUUAUAAAUUAGAAGGCGAGAUGAAUUACAAUAGACAUGAGGAUCACCCAUGUGUACCCAUGUUUUGAGGAUAUAGUCAUAUAU			743	585
GCUUUAUAGAUCCAUUUUAACAACAUGAGGAUCACCCAUGUGCAGGAUAUCGAUUGUUUUAUUUUCGAGAAGGGCAAAUUCAGC	35.2	87.7		
GGGUGACAUGAGGAUCACCCAUGUCAGGAUAUGCGCGCGCGCGCGAAAGUGUGUGUGUGUAGAAGGGACUGCCC	49.6	81.2		
AGGGCGGGAGGAUAUCCAAUAUAUGACAUGAGGAUCACCCAUGUUUCCACUCGUACCUCCGGAGAAGGCCCGCCCA	24.4	22.3		
GGAUGACAAAGUCAUCCAAAUCGAACAUGAGGAUCACCCAUGUAGGAUAUGGUACUCAAAGAGUACCAGAAGGACAUGUGCUUU	40	191		
GGGACGAAAGUCGAACGAUGUAGCAGAAGGACAUGAGGAUCACCCAUGUCAGCUGUAACAGCCAUGUAGGAUAUGCUACAUCCC	4.61	5.96		
AAAAAGGGAGGAUAUACAUGAGGAUCACCCAUGUAGCAGACGAAAAAGAGUCUGUAAUGUAGAAGGCCCAAAAA	17.1	52.7		
CGCAACUCUUCACAUGUCAACAUGAGGAUCACCCAUGUAUUGAGAAGGAGGAAGAAGAGAGAUUCCUAGGAUAUCAGAGUUGCG	6.75	6.08		
GGAGAGGUAGGAUAUGGAGCUUAGAACAUGAGGAUCACCCAUGUAGGACCACAUGAUUUGCCAGAAGGACCAGUCC	421	558		
AAUUCUUGUGAAGGAUAUACGGCGGGUCGCGCAGUAGAAGGUCACAUGAGGAUCACCCAUGUCGACAAUGCGCAGUAUCGACAA	72	164		
UUUGGGUGAGGAUAUCAGUCUGGAUCAGACUAGAUCCUGACUGAGAAGGCACAUGAGGAUCACCCAUGUGAGUU	294	320		
CCAACUGGAGGAUAUGCAGCGGCGGUCUCUUGGUUUGCAUUACAUGAGGAUCACCCAUGUAGAAGGCCGGUUGU	117	201		
ACACGGAAGUCAGGAUAUGUAUCAGCACGAUUGUUACAUGAGGAUCACCCAUGUUUCACGGGCCAACAGAAGGGACAGGGUGGC			23.6	7.82
UUGUUGUAUGUAGGAUAUGCGUAUUAUUAUUAUGCAGAAGGACAUGAGGAUCACCCAUGUAUAUUAUUAUUAUAUAUUAUAUAU	26.9	56.1		

Sequence	apparent Kd [1] [nM]	apparent Kd [2] [nM]	apparent Kd [3] [nM]	apparent Kd [4] [nM]
GGAAUUAAGGGAGGAUAUAGGCGACAUGAGGAUCACCCAUGUACGGAGGGCUCUUCCCGUGUUCACUAGAAGGCCCAUGUUACC	16.5	73.7		
AAGAAGUGAGGAUAUGCUGCUCGUCACUUGCGUGAUGAGUAGCAGAAGGCACAUGAGGAUCACCCAUGUGAAGA	25.1	42.2		
AACCUGAUAGUGAGGAUAUCGGCGACGACAAGUCACGAGAAGGCACAUGAGGAUCACCCAUGUGAUAAAAUAAA	20.4	42.1		
GGUGGACAUGAGGAUCACCCAUGUGAGGAUAUCGGCCGGCUAGUGGUGGCUGGCUUCUCGAGAAGGCGCAUAGU	61.8	99.7		
UGUUGUAUUACAGGAUAUCUAGUGUUUUUAUUUAGAGAAGGGUAUUCACAUGAGGAUCACCCAUGUAUAUACGAGGAAGUUGUG			55.9	61.2
AGGUAAGACUUAAUUGUGCUGGUGAGAAGGCAAAUGGUUGUGACCAACAUGAGGAUCACCCAUGUUGAGGAUAUCAUCGGUAUC	86.2	361		
UGAUCUAGCGGAGGAUAUACAUGAGGAUCACCCAUGUAGAUAUCAUGACCGUAGUCGUGUAUCGUGUAGAAGGCCGCUAGAUCU	12.7	24		
CAUUAUUAUCGAGGAUAUCCUAUUGAAAUUCUGGGAGAAGGCGGACUCAACAUGAGGAUCACCCAUGUGGGACGGAUGCUAGGA	18.5	15.4		
GUGUACAGAGGAUAUACUUAUGGAGUUACGAAAGUAACUUCACAUGAGGAUCACCCAUGUAGAAGGCUGUACAC	27.3	31		
GGCUAACAUGAGGAUCACCCAUGUCGCCAAAAUCGAGGAUAUGGGUGCCAGCUCGGGCAGCCAGAAGGCGACAAAA			225	33.1
CUCCGGCAAGGAUAUGCGUCUUCUCCCAUGAAACAAAAUAAACAUGAGGAUCACCCAUGUAGAAGGUGCAGGAC	33.1	28.6		
UGGAGGUCAGGAUAUGCAUGGCGGGACUUGCGUCGUGGCGUGCAGAAGGGACAUGAGGAUCACCCAUGUGGAGU	112	77.4		
GUAGCUAUCGGAGGAUAUUCAUACCGCAAACGGACAUGAGGAUCACCCAUGUGGCGAAAGCAUUGGGAGAAGGCCGAUAGCUAC			22.5	5.68
CUGGUGUGAGGAUAUCAGGACACGCCCGAGGGCGUGUCAAAUGAGAAGGCACAUGAGGAUCACCCAUGUGGGAC	42.3	99.6		
AGCUGACGAGGAUAUACAUGAGGAUCACCCAUGUUGGUUCAGCGACUUCGGUCGCAAUGUAGAAGGCGUCAGCU	450	327		
UUAAUUUAAUGAUAUUAUGACAUUAGAAGGCUGUACAUGUUGAUACAUGAGGAUCACCCAUGUAUAGAGGAUAUAGACAAUUUU	33.2	89		
CUAUUGCUAACAGGAUAUAUGAGUCCUACAUGAGGAUCACCCAUGUAGGUGAUCAGCCGUGAUUAGUAGAAGGGUUAGCAAUAG			12.2	6.91
UCCACUGCUGAGAAGGGAUACGUCUGGUUCGCAUCAGGAUAUCGAUACAGUGCAGCAUGAGGACAUGAGGAUCACCCAUGUAUC			11	8.98
GAAGUAUCCAAUAACAUGAGGAUCACCCAUGUCAAAAGACGGGAGGAUAUUGAUCUGAAGAAGAUCAAGAAGGCCUGGUGCUAA			19.2	11.1
UGUCGGAGCAGAGGAUAUUACAUGAGGAUCACCCAUGUAAUAAAUGGAAGCUGGAAACAGCAAUGUAAGAAGGCUGCUCCGACA	17.4	47.9		
AUCUCGUCAGGAUAUGACUACAUAAAAAAUAAAAAAUGUAGUCAGAAGGGACAUGAGGAUCACCCAUGUACCAA	19.1	18.4		
UUAAUUAUACAAGGAUAUCUAUUGUAGUUUCGACUAACAUGAGGAUCACCCAUGUAAAUAUGUUAAGAGAAGGUGUAUUUUAAA			45.5	30.3
GUUUAGUGAGGAUAUGUGGCGUGGAUCGAGCGCGGUCGGCUACAGAAGGCACAUGAGGAUCACCCAUGUUUCUC	106	280		
GUCAGCUCGUGAGGAUAUACAACACUGCUUCGGCAGUGUAUUAAGAUCACAUGAGGAUCACCCAUGUAGAAGGCAGGAGCUGAU	15.7	250		
GCUGCAUAGGCAGGAUAUGCAAUAAUUCGAAUAAAAUAUAACGAAUUAACAUGAGGAUCACCCAUGUAGAAGGGCCUGUGCAGC	5.51	4.99		
AAGUAGAUCCGAGGAUAUACAAGGCGGAAAUGCUACAUGAGGAUCACCCAUGUAGAAGGCGGAUCUACAGGUACUAAAGUACCA	6.71	19.3		
CUCAAACAUGAGGAUCACCCAUGUGUUGUCAUGGGAGGAUAUCCCAGUUCGGUGACGUCGGGAGAAGGCCUAUGUC			113	35.2
